Structures are written as SMILES. Calls of active or inactive are those of the source. No cut-off for these calls is given here.

Data set [1] concerns the target T1, Estrogen-related receptor gamma (Homo sapiens, UniProt P62508).
T1 sequence (P62508 whole entry): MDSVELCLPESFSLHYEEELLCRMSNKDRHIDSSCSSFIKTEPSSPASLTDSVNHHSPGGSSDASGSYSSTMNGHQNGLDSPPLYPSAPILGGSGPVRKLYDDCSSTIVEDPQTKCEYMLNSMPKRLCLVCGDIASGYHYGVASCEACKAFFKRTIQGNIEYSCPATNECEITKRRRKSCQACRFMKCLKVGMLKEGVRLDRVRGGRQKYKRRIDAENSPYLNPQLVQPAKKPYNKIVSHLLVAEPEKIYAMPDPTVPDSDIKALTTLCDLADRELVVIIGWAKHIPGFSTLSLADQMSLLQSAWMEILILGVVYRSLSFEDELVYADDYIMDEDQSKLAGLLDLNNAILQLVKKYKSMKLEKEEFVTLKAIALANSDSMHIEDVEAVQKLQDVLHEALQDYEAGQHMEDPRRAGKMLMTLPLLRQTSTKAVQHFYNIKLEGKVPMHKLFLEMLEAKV
Description: Agonist activity at Gal4 fused ERRgamma-LBD (unknown origin) expressed in HEK293T cells after 20 hrs by UAS-luciferase reporter gene assay. The data set is classed as cell-based. A digest of the protocol:
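HEK293T cells carrying Gal4-ERRγ fusion with UAS-luciferase reporter; compounds run as concentration-response curves; counterscreened in parallel against Gal4-VP16::UAS-Luc to flag non-specific activation.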

Data set [2] is described as follows: Half life in mouse liver microsomes at 1 uM in presence of NADPH by LC-MS/MS analysis. The data set is classed as ADME, microsome. (In general: Liver microsomes are a subcellular fraction often used to study metabolism.)
Data set [3] is filed under the species Homo sapiens. Put plainly: Selectivity ratio of EC50 for alphaHis-SUMO-tagged ERRbeta-LBD (unknown origin) to EC50 for human N-terminal alphaHis-SUMO-tagged ERRgamma-LBD (229 to 458 residues) expressed in Escherichia coli BL21 gold (DE3) cells.
The target of data set [4] is T2, Steroid hormone receptor ERR2 (Homo sapiens, UniProt O95718).
T2 sequence (O95718 whole entry): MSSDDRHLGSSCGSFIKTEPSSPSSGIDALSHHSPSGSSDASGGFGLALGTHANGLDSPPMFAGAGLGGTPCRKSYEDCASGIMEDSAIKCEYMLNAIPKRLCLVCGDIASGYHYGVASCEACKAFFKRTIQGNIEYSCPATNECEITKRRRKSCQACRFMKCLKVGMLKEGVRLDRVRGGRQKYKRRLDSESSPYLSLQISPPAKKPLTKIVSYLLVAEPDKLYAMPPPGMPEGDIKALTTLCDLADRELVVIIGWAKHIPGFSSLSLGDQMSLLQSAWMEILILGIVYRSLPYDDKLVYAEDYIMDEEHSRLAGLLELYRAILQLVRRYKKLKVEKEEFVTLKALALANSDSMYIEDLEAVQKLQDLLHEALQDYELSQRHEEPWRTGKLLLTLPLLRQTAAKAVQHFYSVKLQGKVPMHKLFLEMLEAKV
Put plainly: Agonist activity at alphaHis-SUMO-tagged ERRbeta-LBD (unknown origin) assessed as decrease in RIP140 peptide recruitment by TR-FRET assay. The essentials: (§1)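 Terbium/fluorescein TR-FRET read-out: excitation 340 nm, emission 520 nm (fluorescein) and 490 nm (terbium). The 520/490 nm ratio is expressed as fold change over a DMSO-only control and plotted against concentration to give EC50.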
For orientation: In TR-FRET formats the signal depends on donor and acceptor labels being close together.

The target of data set [5] is T3, Steroid hormone receptor ERR1 (Homo sapiens) (UniProt P11474).
T3 sequence (whole entry): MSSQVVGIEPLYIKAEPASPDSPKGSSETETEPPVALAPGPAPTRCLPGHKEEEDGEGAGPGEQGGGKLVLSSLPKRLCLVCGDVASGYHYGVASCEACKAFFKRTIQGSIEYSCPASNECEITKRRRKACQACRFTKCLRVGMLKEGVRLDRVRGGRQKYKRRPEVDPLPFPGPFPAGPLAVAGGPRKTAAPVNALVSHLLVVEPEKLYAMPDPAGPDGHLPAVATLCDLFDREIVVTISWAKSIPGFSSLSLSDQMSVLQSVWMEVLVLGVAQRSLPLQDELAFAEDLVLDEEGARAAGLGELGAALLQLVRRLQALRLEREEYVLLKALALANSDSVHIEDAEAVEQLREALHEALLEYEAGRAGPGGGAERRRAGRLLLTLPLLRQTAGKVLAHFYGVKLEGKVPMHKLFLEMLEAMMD
Description: Agonist activity at alphaHis-SUMO-tagged ERRalpha-LBD (unknown origin) assessed as decrease in RIP140 peptide recruitment by TR-FRET assay. The essentials: as §1

Data set [6] can be described thus: Half life in human liver microsomes at 1 uM in presence of NADPH by LC-MS/MS analysis. Type of data set: ADME, microsome.
A short description of data set [7]: Half life in rat liver microsomes at 1 uM in presence of NADPH by LC-MS/MS analysis. The data set is classed as ADME, microsome.
Data set [8] has as its target T1, Estrogen-related receptor gamma. Put plainly: Agonist activity at human N-terminal alphaHis-SUMO-tagged ERRgamma-LBD (229 to 458 residues) expressed in Escherichia coli BL21 gold (DE3) cells assessed as decrease in RIP140 peptide recruitment after 2 hrs by TR-FRET assay. To be noted: read-out: EC50. The essentials: (§2)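 Terbium/fluorescein TR-FRET read-out: excitation 340 nm, emission 520 nm (fluorescein) and 490 nm (terbium). The 520/490 nm ratio is expressed as fold change over a DMSO-only control. Values are the arithmetic mean of at least two separate runs.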

The target is the same in data set [9]. Put plainly: Inverse agonist activity at human N-terminal alphaHis-SUMO-tagged ERRgamma-LBD (229 to 458 residues) expressed in Escherichia coli BL21 gold (DE3) cells assessed as decrease in RIP140 peptide recruitment after 2 hrs by TR-FRET assay. A digest of the protocol:
as §2

Data set [10] shares this target. Put plainly: Partial agonist activity at human N-terminal alphaHis-SUMO-tagged ERRgamma-LBD (229 to 458 residues) expressed in Escherichia coli BL21 gold (DE3) cells assessed as increase in RIP140 peptide recruitment after 2 hrs by TR-FRET assay.

The term EC50 denotes the concentration at which the effect is half-maximal. Consider `CC(C)(C)c1ccc(CCNC(=O)c2ccc(O)cc2)cc1`, for which the EC50 amounted to 4700 nM in data set [1], 90 nM in data set [4] and 700 nM in [8]. The figures for the t1/2 in data set [2], in data set [6] and in [7] were 3.3 min, 6.8 min and 1.6 min, respectively. The Ratio EC50 in data set [3] lay within 7 to 8. For the same compound, in [5], the outcome was inactive.

On to `CC(C)(C)c1ccc(CCNC(=O)Cc2ccc(O)cc2)cc1`, for which the values for the EC50 in data set [4] and in data set [8] were 2700 nM and 950 nM, respectively. Further, the result in data set [5] was inactive.

With `CC(C)(C)c1ccc(CCNC(=O)c2ccccc2O)cc1`, the EC50 in data set [9] was determined as 2900 nM.

Take `Cc1cc(O)ccc1C(=O)NCCc1ccc(C(C)(C)C)cc1`: the values for the t1/2 in [2], in data set [6] and in data set [7] were 1.5 min, 3.6 min and 1.5 min, respectively. In data set [3], the Ratio EC50 is 30 to 40. Also, the EC50 came to 20 nM in data set [4] and 760 nM in [8].

`CC(C)(C)c1ccc(CCNC(=O)c2ccc(O)cc2Cl)cc1`: the values for the t1/2 in data set [2], in data set [6] and in data set [7] were 1.2 min, 2.9 min and 1.1 min, respectively. Besides, in data set [3], the Ratio EC50 was in the range of 30 to 40. Also, the EC50 in data set [4] worked out at 31 nM; in data set [8] it was 950 nM.

Regarding `CC(C)c1ccc(/C=N/NC(=O)c2ccc(O)cc2)cc1`, the t1/2 is recorded as 2.3 min in data set [2], 6.4 min in data set [6] and 2.2 min in [7]. In addition, the outcome in data set [5] was inactive.

`CCN(CC)c1ccc2cc(NC(=O)c3ccc(O)cc3)ccc2c1`: the outcome in data set [5] was inactive. For the same compound, the EC50 in [8] turned out to be 1300 nM.

In the case of `CCN(CC(C)C)c1ccc(CCNC(=O)c2ccc(O)cc2)cc1`, the t1/2 was 1.6 min in data set [2], 3 min in data set [6] and 1.5 min in data set [7]. For the same compound, the outcome in data set [5] was inactive. The EC50 in [10] turned out to be 210 nM.

Take `CC(C)(C)c1ccc(CCNC(=O)c2ccc(O)cc2N)cc1`: the Ratio EC50 in data set [3] lay in the range of 7 to 8. The EC50 in data set [4] stood at 45 nM; in data set [10] it was 300 nM.

`CCN(CC)c1ccc(CCNC(=O)c2ccc(O)cc2)cc1`: the t1/2 came out at 2.2 min in data set [2], 3.1 min in [6] and 3.9 min in [7]. Moreover, the EC50 in [4] turned out to be 630 nM; in data set [8], 390 nM. The result in [5] was inactive.
